Data on seven compounds can be found in ChEMBL document CHEMBL1124196, “Etodolac, a novel antiinflammatory agent. The syntheses and biological evaluation of its metabolites” (J Med Chem, 1988).

Molecules are shown by their SMILES.

Assay [1] relates to Rattus norvegicus. In words: Evaluated for the inhibition of adjuvant-induced hind paw edema in rats at 25 mg/kg dose. The assay is classed as functional. In outline:
(§1)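 Male Sprague-Dawley rats (180-200 g), groups of 10; 0.1 mL Freund's complete adjuvant (0.5 mg killed, dried Mycobacterium butyricum in mineral oil) intradermally into left hindpaw. Compound or vehicle (0.5% Tween 80 in water) by gastric lavage just before FCA (day 0) and at 24 and 48 h. Paw volume by plethysmometer before FCA and on day 3; % inhibition of mean edema versus control.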

The nature of assay [2]: Evaluated in vitro for its ability to inhibit prostaglandin E2 production in cultured chondrocyte cells at 25 mg/kg dose. It counts as functional, organism-based. The following applies: Rattus norvegicus.
The test system of assay [3] is Rattus norvegicus. Nature of the assay: Evaluated for the inhibition of adjuvant-induced hind paw edema in rats at 12 mg/kg dose. The assay is classed as functional. In outline: as §1
The nature of assay [4]: Evaluated in vitro for its ability to inhibit prostaglandin E2 production in cultured chondrocyte cells at 12 mg/kg dose. The assay is classed as functional, organism-based. The conditions noted are these: Rattus norvegicus.

Consider `CCc1cccc2c3c([nH]c12)C(CC)(CC(=O)O)OCC3=O` (stereo not drawn), for which, in the assay with Rattus norvegicus [1], the inhibition in vivo at 25 mg/kg was 21%. In assay [2], half-maximal inhibition (IC50) was put at 0.185 µM.
Regarding `CCc1cccc2c3c([nH]c12)C(CC)(CC(=O)O)OCC3NC(N)=O` (stereo not drawn) [4-UREIDOETODOLAC], in assay [2], the IC50 was above 100 µM.
Regarding `CCc1c(O)ccc2c3c([nH]c12)C(CC)(CC(=O)O)OCC3` (stereo not drawn) [7-HYDROXYETODOLAC], in the assay on Rattus norvegicus [3], the inhibition in vivo at 12 mg/kg amounted to 8%. The IC50 in assay [4] was 50 µM.
For the compound `CCc1cccc2c3c([nH]c12)C(CC)(CC(=O)O)OCC3` (stereo not drawn) [ETODOLAC], in the assay with Rattus norvegicus [1], the inhibition in vivo at 25 mg/kg was 65%. This compound came in with an IC50 in assay [2] of 0.025 µM.
Taken in the same sequence, the figures for `CCc1cccc2c3c(n(C)c12)C(CC)(CC(=O)O)OCC3` (stereo not drawn) were 11% and 25 µM.
As for `CCc1cc(O)cc2c3c([nH]c12)C(CC)(CC(=O)O)OCC3` (stereo not drawn) [6-HYDROXYETODOLAC], the inhibition in vivo at 25 mg/kg in the assay on Rattus norvegicus [1] is 10%. In assay [2], this compound had an IC50 of 6.5 µM.
Taken in the same sequence, the figures for `CCC1(CC(=O)O)OCCc2c1[nH]c1c(C(C)O)cccc21` (stereo not drawn) [8-(1-HYDROXYETHYL)ETODOLAC] were 14% and 2 µM.

The inhibition in vivo is the drop in the measured response relative to a control, in per cent. One may read the IC50 as the concentration needed to halve the response being measured.
